Test results published in ChEMBL document CHEMBL3124801, “Structure-based optimization of tyrosine kinase inhibitor CLM3. Design, synthesis, functional evaluation, and molecular modeling studies” (J Med Chem, 2014).

Legend:
[1] = molecular target: Proto-oncogene tyrosine-protein kinase receptor Ret (Homo sapiens) (UniProt P07949); experiment: Inhibition of recombinant human RET at 100 uM incubated for 5 mins with substrate prior to protein addition by fluorescence assay relative to control
Summary of the method: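 Human recombinant RET was assayed with Omnia Tyr peptide 7 substrate at 30 °C, from 1 mM ATP and 1 mM DTT stocks, with DMSO ≤1% final. Mix plus inhibitor was preincubated 5 min before kinase was added to start the reaction. Fluorescence (ex 360/em 485 nm) was followed over time, and activity was taken from a linear fit of intensity versus time. Compounds were screened at 100 μM.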

TT [2] = experiment: Antiproliferative activity against human TT cells after 72 hrs by cell counter
HUVEC = experiment: Antiproliferative activity against HUVEC after 72 hrs by cell counter; conditions: Homo sapiens
[3] = Antiproliferative activity against HMVEC-d cells after 72 hrs; conditions: Homo sapiens
TT [4] = experiment: Antiproliferative activity against human TT cells
8305C = experiment: cells; conditions: Homo sapiens, 72 h
[5] = Antiproliferative activity against HNDF after 72 hrs by cell counter; conditions: Homo sapiens

Proto-oncogene tyrosine-protein kinase receptor Ret (Homo sapiens), sequence (P07949 whole entry): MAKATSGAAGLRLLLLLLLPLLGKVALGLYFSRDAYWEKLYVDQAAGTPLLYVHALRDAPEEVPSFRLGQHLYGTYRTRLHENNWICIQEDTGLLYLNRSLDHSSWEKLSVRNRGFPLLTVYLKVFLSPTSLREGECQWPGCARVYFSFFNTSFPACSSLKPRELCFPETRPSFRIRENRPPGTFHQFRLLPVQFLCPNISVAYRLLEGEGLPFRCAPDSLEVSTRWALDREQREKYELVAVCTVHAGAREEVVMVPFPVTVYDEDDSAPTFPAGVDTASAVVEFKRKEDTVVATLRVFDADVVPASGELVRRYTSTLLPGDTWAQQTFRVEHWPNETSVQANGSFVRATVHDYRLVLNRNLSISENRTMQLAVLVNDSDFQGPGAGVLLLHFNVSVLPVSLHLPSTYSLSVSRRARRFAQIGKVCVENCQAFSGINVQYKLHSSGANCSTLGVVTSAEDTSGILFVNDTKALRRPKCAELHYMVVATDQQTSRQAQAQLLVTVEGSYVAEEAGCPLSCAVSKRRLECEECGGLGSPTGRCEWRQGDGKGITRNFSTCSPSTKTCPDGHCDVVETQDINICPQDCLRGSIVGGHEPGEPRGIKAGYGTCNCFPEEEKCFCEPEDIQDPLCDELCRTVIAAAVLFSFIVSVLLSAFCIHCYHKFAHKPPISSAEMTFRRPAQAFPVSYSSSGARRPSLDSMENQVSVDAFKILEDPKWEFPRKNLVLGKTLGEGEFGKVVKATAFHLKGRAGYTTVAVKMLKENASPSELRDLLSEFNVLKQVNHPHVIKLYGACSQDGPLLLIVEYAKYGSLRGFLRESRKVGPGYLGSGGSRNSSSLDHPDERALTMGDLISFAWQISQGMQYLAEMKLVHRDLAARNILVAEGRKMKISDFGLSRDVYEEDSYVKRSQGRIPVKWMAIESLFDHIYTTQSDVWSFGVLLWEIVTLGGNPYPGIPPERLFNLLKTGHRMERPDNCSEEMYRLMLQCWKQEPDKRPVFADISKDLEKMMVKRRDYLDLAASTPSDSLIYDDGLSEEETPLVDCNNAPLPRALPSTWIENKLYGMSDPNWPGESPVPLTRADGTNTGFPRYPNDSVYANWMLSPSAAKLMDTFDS

Row | inhibition [1] | Structure (SMILES) | IC50 (TT [2]) | IC50 (HUVEC) | further results
1 | 57% | O=[N+]([O-])c1ccc(S(=O)(=O)Nc2cccc(CNc3ncnc4c3cnn4CCc3ccccc3)c2)cc1 | – | – | –
2 | – | O=S(=O)(Nc1cccc(CNc2ncnc3c2cnn3CCc2ccccc2)c1)c1ccccc1 | 8.08 µM | 22.6 µM | –
3 | – | O=C(Nc1cccc(CNc2ncnc3c2cnn3CCc2ccccc2)c1)c1ccc(F)cc1 | 13.6 µM | 15.9 µM | –
4 | 37% | O=C(Nc1ccc([N+](=O)[O-])cc1)Nc1cccc(CNc2ncnc3c2cnn3CCc2ccccc2)c1 | – | – | –
5 | – | O=C(Nc1ccc(Br)cc1)Nc1cccc(CNc2ncnc3c2cnn3CCc2ccccc2)c1 | 9.86 µM | 18.6 µM | –
6 | 8% | COc1ccc(S(=O)(=O)Nc2cccc(CNc3ncnc4c3cnn4CCc3ccccc3)c2)cc1OC | – | – | –
7 | – | O=C(Nc1cccc(CNc2ncnc3c2cnn3CCc2ccccc2)c1)c1ccc(Br)cc1 | 13.5 µM | 9.83 µM | –
8 | – | O=C(Nc1cccc(CNc2ncnc3c2cnn3CCc2ccccc2)c1)c1ccccc1 | 13.8 µM | 15.3 µM | –
9 | 48% | C[C@@H](Nc1ncnc2c1cnn2CCc1ccccc1)c1ccccc1 | – | – | IC50 [3]: 0.0004 µM; IC50 (TT [4]): 26.9 µM; IC50 (8305C): 9.2 µM
10 | – | O=C(Nc1cccc(CNc2ncnc3c2cnn3CCc2ccccc2)c1)c1ccc([N+](=O)[O-])cc1 | 6.13 µM | 16.6 µM | IC50 [5]: 22 µM
11 | – | O=S(=O)(Cc1ccccc1)Nc1cccc(CNc2ncnc3c2cnn3CCc2ccccc2)c1 | 5.97 µM | 50.7 µM | IC50 [5]: 23.6 µM
12 | – | O=C(Nc1ccccc1)Nc1cccc(CNc2ncnc3c2cnn3CCc2ccccc2)c1 | 8.42 µM | 13.4 µM | –
